Source: ChEMBL document CHEMBL1135421, “2-(Anilinomethyl)imidazolines as alpha1 adrenergic receptor agonists: the discovery of alpha1a subtype selective 2'-alkylsulfonyl-substituted analogues” (J Med Chem, 2002)
pEC50, pKi: −log10 of the molar value. “And” between values parts separate entries of the source, which are not always exact repeats. Equal values may be shown once.

Assays:
[1] = molecular target: T1, Alpha-2A adrenergic receptor (Homo sapiens, UniProt P08913); experiment: Affinity to human Alpha-2A adrenergic receptor determined by radioligand binding techniques from chinese hamster ovary (CHO) cells; assay type: cell-based
T1 sequence (P08913 whole entry): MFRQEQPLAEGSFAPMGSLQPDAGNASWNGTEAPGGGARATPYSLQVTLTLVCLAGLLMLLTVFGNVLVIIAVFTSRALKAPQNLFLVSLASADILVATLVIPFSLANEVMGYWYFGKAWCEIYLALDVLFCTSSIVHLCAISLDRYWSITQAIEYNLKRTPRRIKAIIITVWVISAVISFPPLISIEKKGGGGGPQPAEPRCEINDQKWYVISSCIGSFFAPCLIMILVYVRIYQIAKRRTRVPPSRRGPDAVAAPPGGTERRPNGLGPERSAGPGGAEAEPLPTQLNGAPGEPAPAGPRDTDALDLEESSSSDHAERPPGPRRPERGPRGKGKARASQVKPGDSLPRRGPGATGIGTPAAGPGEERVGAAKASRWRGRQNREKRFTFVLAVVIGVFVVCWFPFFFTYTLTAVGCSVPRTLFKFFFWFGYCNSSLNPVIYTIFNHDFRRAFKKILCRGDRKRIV

[2] = molecular target: T2, Alpha-1A adrenergic receptor (Homo sapiens) (UniProt P35348); experiment: Efficacy as % of the maximal effect observed for nonselective agonist phenylephrine in rat-1 fibroblasts expressing human Alpha-1 adrenergic receptor; assay type: functional
T2 sequence (whole entry): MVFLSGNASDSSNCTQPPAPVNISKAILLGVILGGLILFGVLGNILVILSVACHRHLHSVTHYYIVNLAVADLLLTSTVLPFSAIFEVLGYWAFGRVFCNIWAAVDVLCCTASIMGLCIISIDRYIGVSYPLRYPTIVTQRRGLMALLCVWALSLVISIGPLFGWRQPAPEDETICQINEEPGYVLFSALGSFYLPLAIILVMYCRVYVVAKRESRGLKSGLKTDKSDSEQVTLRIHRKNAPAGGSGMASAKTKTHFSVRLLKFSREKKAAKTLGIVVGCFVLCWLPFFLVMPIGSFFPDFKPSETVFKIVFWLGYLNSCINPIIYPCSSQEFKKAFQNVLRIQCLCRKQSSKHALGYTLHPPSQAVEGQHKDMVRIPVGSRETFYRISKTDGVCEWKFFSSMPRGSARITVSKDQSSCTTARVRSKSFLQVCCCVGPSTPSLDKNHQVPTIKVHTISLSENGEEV
Outline: (§1)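 Rat-1 fibroblasts expressing human α1a/α1b/α1d, grown in DMEM with 10% heat-inactivated FBS and 0.6 mg/mL G418, plated 6000 cells/well and cultured 48 h at 37 °C. Loaded 2 h at 37 °C with Calcium Green (4 μM), 0.2% pluronic acid and 2.5 mM probenecid in HEPES buffer pH 7.4. FLIPR read at room temperature: 10 s baseline, then 50 s after compound. 11-point curves as % of 40 μM phenylephrine response, top concentration typically 5 μM.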

[3] = molecular target: T3, Alpha-1A adrenergic receptor (Homo sapiens, UniProt P35348); experiment: Agonist potency at Alpha-1 adrenergic receptor assayed in rat-1 fibroblasts expressing human Alpha-1 adrenergic receptor; assay type: functional; outline: as §1
T3 sequence (P35348 whole entry): T2 sequence (whole entry)

[4] = molecular target: T1, Alpha-2A adrenergic receptor; experiment: Agonist potency at Alpha-2A adrenergic receptor expressed in CHO cells; assay type: functional, cell-based
[5] = molecular target: T4, Alpha-2C adrenergic receptor (Homo sapiens, UniProt P18825); experiment: Agonist potency at Alpha-2C adrenergic receptor expressed in CHO cells; assay type: functional, cell-based
T4 sequence (P18825 whole entry): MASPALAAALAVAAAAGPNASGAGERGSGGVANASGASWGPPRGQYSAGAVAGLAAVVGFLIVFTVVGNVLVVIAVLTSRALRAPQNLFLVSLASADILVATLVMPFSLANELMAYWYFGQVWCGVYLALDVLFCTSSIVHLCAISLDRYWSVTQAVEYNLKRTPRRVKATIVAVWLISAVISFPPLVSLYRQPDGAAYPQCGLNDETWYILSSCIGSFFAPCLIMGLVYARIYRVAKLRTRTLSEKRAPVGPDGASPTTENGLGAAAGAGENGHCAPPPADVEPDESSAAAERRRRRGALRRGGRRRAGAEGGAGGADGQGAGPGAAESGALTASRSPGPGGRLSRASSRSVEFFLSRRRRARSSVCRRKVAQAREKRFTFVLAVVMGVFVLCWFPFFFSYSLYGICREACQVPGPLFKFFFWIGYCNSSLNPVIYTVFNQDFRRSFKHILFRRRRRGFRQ

[6] = molecular target: T5, Alpha-1B adrenergic receptor (Homo sapiens, UniProt P35368); experiment: Agonist potency at Alpha-1B adrenergic receptor expressed in rat-1 fibroblasts; assay type: functional
T5 sequence (P35368 whole entry): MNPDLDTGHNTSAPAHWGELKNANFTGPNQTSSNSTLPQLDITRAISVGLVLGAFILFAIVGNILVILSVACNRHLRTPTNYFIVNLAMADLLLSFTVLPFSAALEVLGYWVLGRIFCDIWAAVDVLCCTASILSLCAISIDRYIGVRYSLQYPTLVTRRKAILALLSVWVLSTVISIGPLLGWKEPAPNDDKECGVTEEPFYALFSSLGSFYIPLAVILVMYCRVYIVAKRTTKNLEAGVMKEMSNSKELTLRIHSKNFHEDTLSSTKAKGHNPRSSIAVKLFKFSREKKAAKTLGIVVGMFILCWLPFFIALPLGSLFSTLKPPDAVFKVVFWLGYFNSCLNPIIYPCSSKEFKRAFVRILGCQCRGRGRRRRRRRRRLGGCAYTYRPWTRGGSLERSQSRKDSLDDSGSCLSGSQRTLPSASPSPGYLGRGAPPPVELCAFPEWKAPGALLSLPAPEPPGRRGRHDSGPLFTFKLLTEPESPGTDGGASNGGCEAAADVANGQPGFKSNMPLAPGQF

[7] = molecular target: T6, Alpha-2A adrenergic receptor (Homo sapiens) (UniProt P08913); experiment: Efficacy as percentage of the maximal effect observed for nonselective agonist UK-14304 in CHO cells expressing human Alpha-2A adrenergic receptor; assay type: functional, cell-based
T6 sequence (whole entry): T1 sequence (P08913 whole entry)

[8] = molecular target: T1, Alpha-2A adrenergic receptor; experiment: Agonist potency at Alpha-2A stably expressed in CHO cells.; assay type: functional, cell-based
[9] = molecular target: T4, Alpha-2C adrenergic receptor; experiment: Agonist potency at Alpha-2C adrenergic receptor assayed in CHO cells expressing human Alpha-2C adrenergic receptor; assay type: functional, cell-based

SMILES | pKi [1] | Max [2] | pEC50 [3] | pEC50 [4] | pEC50 [5] | pEC50 [6] | Max [7] | pEC50 [8] | pEC50 [9]
CC(C)S(=O)(=O)c1ccccc1NCC1=NCCN1 | 5.53 | 70% | 5.71 | < 5.00 | < 5.00 | < 5.00 | – | – | –
CS(=O)(=O)c1c(F)cccc1NCC1=NCCN1 | < 5.10 | – | 7.62 | < 5.00 | 6.30 | < 4.00 | 64% | – | –
CS(=O)(=O)c1cccc(F)c1NCC1=NCCN1 | 6.06 | 106% | 7.38 | – | – | < 4.00 | 38% | < 5.00 | 6.35
CS(=O)(=O)c1ccc(F)cc1NCC1=NCCN1 | 5.35 | 96% | 7.78 | – | – | < 4.00 | 18% | < 5.00 | 5.70
CC(C)Sc1ccccc1NCC1=NCCN1 | 7.09 | 115% | 8.30 | 6.38 | 7.55 | 7.21 | 64% | – | –
CS(=O)(=O)c1ccccc1NCC1=NCCN1 | 5.25 | 103% | – | – | – | < 4.00 | 11% | < 5.00 | 5.50
CCCS(=O)(=O)c1ccccc1NCC1=NCCN1 | – | 115% | – | – | – | – | 23% | – | –
CSc1ccc(C)cc1NCC1=NCCN1 | 7.20 | 101% | 9.96 | – | – | 9.38 | 87% | 7.60 | 8.05
CSc1ccc(Cl)cc1NCC1=NCCN1 | 7.38 | 82% | 9.36 | – | – | 9.30 | 93% | 8.20 | 8.55
Cc1ccc(S(C)(=O)=O)c(NCC2=NCCN2)c1 | 5.41 | 98% | 8.71 | – | – | 6.85 | 24% | < 5.00 | 5.95
C[S+]([O-])c1ccccc1NCC1=NCCN1 (stereo not drawn) | 6.01 | 91% | – | < 5.00 | < 5.00 | < 4.00 | 21% | – | –
CSc1ccccc1NCC1=NCCN1 | 7.32 | – | – | – | 8.25 | – | 76% | – | –
COc1ccc(SC)c(NCC2=NCCN2)c1 | 6.66 | 101% | 8.80 | – | – | 8.44 | 52% | 6.35 and 6.70 | –
CS(=O)(=O)c1cc(Cl)ccc1NCC1=NCCN1 | 5.30 | 41% | 6.29 | – | – | – | 38% | < 5.00 | < 5.00
CS(=O)(=O)c1ccc(Cl)cc1NCC1=NCCN1 | < 5.10 | 91% | 8.55 | – | – | 7.21 | 42% | < 5.00 | 6.10
CS(=O)(=O)c1cc(F)ccc1NCC1=NCCN1 | 6.40 | 61% | – | < 5.00 | < 5.00 | < 4.00 | 19% | – | –
CCS(=O)(=O)c1ccccc1NCC1=NCCN1 | 5.88 | 115% | 6.62 | < 5.00 | 5.30 | < 4.00 | 10% | – | –
CSc1ccc(F)cc1NCC1=NCCN1 | 7.74 | 90% | 8.64 | – | – | 8.73 | 96% | 7.60 | 8.25
CCSc1ccccc1NCC1=NCCN1 | 7.09 | 109% | 8.47 | 6.60 | – | 7.86 | 67% | – | 7.55
CSc1cc(F)ccc1NCC1=NCCN1 | 7.23 | 93% | 8.11 | – | – | 8.22 | 47% | 6.50 | 7.00
CS(=O)(=O)c1ccc(C(F)(F)F)cc1NCC1=NCCN1 | < 5.10 | 95% | 5.96 | – | – | < 4.00 | 33% | < 5.00 | < 5.00
CSc1ccc(C(F)(F)F)cc1NCC1=NCCN1 | 6.70 | 111% | 7.98 | – | – | 8.22 | 40% | < 5.00 | 8.10
